# Key:
# [1] = Cytotoxicity against African green monkey Vero cells assessed as alterations in cell morphology by microscopic analysis; type: toxicity, cell-based; conditions: chlorocebus sabaeus
# Procedure, shortened: (§1)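 Compound added to subconfluent cell monolayers in 96-well plates together with virus (CPE reduction assay format); after 3–5 days incubation, cultures inspected by microscopy. MCC taken as compound concentration producing minimal alterations in cell morphology.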
# Human respirovirus 3 = assay: Antiviral activity against Para-influenza-3 virus infected in African green monkey Vero cells assessed as protection against virus-induced cytopathic effect measured after 3 to 5 days by microscopic analysis; type: functional, cell-based; conditions: Human respirovirus 3, Vero
# [2] = tested on: Mammalian orthoreovirus 1; assay: Antiviral activity against Reovirus-1 infected in African green monkey Vero cells assessed as protection against virus-induced cytopathic effect measured after 3 to 5 days by microscopic analysis; type: functional, cell-based; conditions: Mammalian orthoreovirus 1, Vero
# Sindbis virus = assay: Antiviral activity against Sindbis virus infected in African green monkey Vero cells assessed as protection against virus-induced cytopathic effect measured after 3 to 5 days by microscopic analysis; type: functional, cell-based
# Coxsackievirus B4 = assay: Antiviral activity against Coxsackie virus B4 infected in African green monkey Vero cells assessed as protection against virus-induced cytopathic effect measured after 3 to 5 days by microscopic analysis; type: functional, cell-based; conditions: Enterovirus B
# Punta Toro virus [3] = assay: Antiviral activity against Punta Toro virus infected in African green monkey Vero cells assessed as protection against virus-induced cytopathic effect measured after 3 to 5 days by microscopic analysis; type: functional, cell-based
# Yellow fever virus = assay: Antiviral activity against Yellow fever virus infected in African green monkey Vero cells assessed as protection against virus-induced cytopathic effect measured after 3 to 5 days by microscopic analysis; type: functional, cell-based
# [4] = Cytotoxicity against human HeLa cells assessed as alterations in cell morphology by microscopic analysis; type: toxicity, cell-based; procedure, shortened: as §1
# [5] = Cytotoxicity against MDCK cells assessed as alterations in cell morphology by microscopic analysis; type: toxicity, cell-based, Canis lupus familiaris; conditions: dog; procedure, shortened: as §1
# [6] = Cytotoxicity against HEL cells assessed as alterations in cell morphology by microscopic analysis; type: toxicity, cell-based; conditions: human; procedure, shortened: as §1
# [7] = Cytotoxicity against cat CRFK cells assessed as by MTS cell viability assay; type: toxicity, cell-based, Felis catus
# [8] = Cytotoxicity against human MT4 cells by MTS cell viability assay; type: toxicity, cell-based
# Human alphaherpesvirus 3 = assay: Antiviral activity against Varicella zoster virus infected in HEL cells assessed as protection against virus-induced cytopathic effect at 100 uM measured after 3 to 5 days by microscopic analysis; type: functional, cell-based; conditions: Human alphaherpesvirus 3, HEL
# Procedure, shortened: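 HEL fibroblasts, subconfluent, were exposed to compound plus virus together. After 3–5 days CPE was scored microscopically as protection against virus-induced cell damage. EC50 is the concentration giving 50% protection; MCC is the concentration causing minimal morphology change by microscopy.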
# Punta Toro virus [9] = assay: Potency index, ratio of Dextran sulphate EC50 to test compound EC50 for Punta Toro virus infected in African green monkey Vero cells; type: functional
# Punta Toro virus [10] = assay: Potency index, ratio of mycophenolic acid EC50 to test compound EC50 for Punta Toro virus infected in African green monkey Vero cells; type: functional
# Punta Toro virus [11] = assay: Potency index, ratio of ribavirin EC50 to test compound EC50 for Punta Toro virus infected in African green monkey Vero cells; type: functional
# [12] = Selectivity index, ratio of MCC for African green monkey Vero cells to EC50 for Punta Toro virus infected in African green monkey Vero cells; type: toxicity, cell-based
# Punta Toro virus [13] = assay: Antiviral activity against Punta Toro virus infected in African green monkey Vero cells assessed as protection against virus-induced cytopathic effect at 20 uM measured after 3 to 5 days by microscopic analysis; type: functional
# Rift Valley fever virus = assay: Antiviral activity against RVFV MP-12 infected in African green monkey Vero cells assessed as protection against virus-induced cytopathic effect at 100 uM measured after 3 to 5 days by microscopic analysis; type: functional
Compound,MCC [1],EC50 (Human respirovirus 3),EC50 [2],EC50 (Sindbis virus),EC50 (Coxsackievirus B4),EC50 (Punta Toro virus [3]),EC50 (Yellow fever virus),MCC [4],MCC [5],MCC [6],CC50 [7],CC50 [8],EC50 (Human alphaherpesvirus 3),Activity (Punta Toro virus [3]),Ratio EC50 (Punta Toro virus [9]),Ratio EC50 (Punta Toro virus [10]),Ratio EC50 (Punta Toro virus [11]),Selectivity Index [12],Activity (Punta Toro virus [13]),Activity (Rift Valley fever virus)
CCOC(=O)C1=C(C)NC(=O)NC1/C=C/c1ccccc1 (centres undefined),100 µM,> 100 µM,> 100 µM,> 100 µM,> 100 µM,> 100 µM,> 100 µM,≥ 100 µM,> 100 µM,≥ 100 µM,> 100 µM,> 125 µM,57 µM,–,–,–,–,–,–,–
CCOC(=O)C1=C(C)NC(=O)NC1c1ccc(OC)cc1 (centres undefined),–,–,> 100 µM,–,–,–,–,> 100 µM,> 100 µM,–,–,–,–,–,–,–,–,–,–,–
CCOC(=O)C1=C(C)NC(=O)NC1c1ccccc1Cl (centres undefined),> 100 µM,> 100 µM,> 100 µM,> 100 µM,> 100 µM,> 100 µM,> 100 µM,> 100 µM,> 100 µM,> 100 µM,> 100 µM,96 µM,–,–,–,–,–,–,–,–
CCOC(=O)C1=C(C)NC(=O)NC1,> 100 µM,> 100 µM,> 100 µM,> 100 µM,> 100 µM,> 100 µM,> 100 µM,> 100 µM,> 100 µM,> 100 µM,> 100 µM,> 125 µM,–,–,–,–,–,–,–,–
CCOC(=O)C1=C(C)NC(=O)NC1c1ccc(O)cc1 (centres undefined),> 100 µM,> 100 µM,> 100 µM,> 100 µM,> 100 µM,> 100 µM,> 100 µM,> 100 µM,> 100 µM,> 100 µM,> 100 µM,> 125 µM,–,–,–,–,–,–,–,–
CCOC(=O)C1=C(C)NC(=O)NC1c1ccc(Br)cc1 (centres undefined),–,–,–,–,–,–,–,> 100 µM,> 100 µM,> 100 µM,–,–,–,–,–,–,–,–,–,–
NC(=O)c1ncn([C@@H]2O[C@H](CO)[C@@H](O)[C@H]2O)n1 [RIBAVIRIN],> 250 µM,112 µM,> 250 µM,> 250 µM,> 250 µM,50 µM,–,–,–,–,–,–,–,–,–,–,–,–,–,–
CCOC(=O)C1C2NC(=O)NC1(C)Oc1ccccc12 (centres undefined),> 100 µM,> 100 µM,> 100 µM,> 100 µM,> 100 µM,> 100 µM,> 100 µM,> 100 µM,> 100 µM,> 100 µM,> 100 µM,> 125 µM,–,–,–,–,–,–,–,–
COc1c(C)c2c(c(O)c1C/C=C(\C)CCC(=O)O)C(=O)OC2 [MYCOPHENOLIC ACID],> 100 µM,0.8 µM,1.8 µM,4 µM,> 250 µM,20 µM,4 µM,–,–,–,–,–,–,–,–,–,–,–,–,–
CCOC(=O)C1=C(C)NC(=O)NC1c1cccs1 (centres undefined),> 100 µM,> 100 µM,> 100 µM,> 100 µM,> 100 µM,> 100 µM,> 100 µM,> 100 µM,> 100 µM,> 100 µM,> 100 µM,> 125 µM,–,–,–,–,–,–,–,–
CCOC(=O)C1=C(C)NC(=O)NC1c1ccccc1 (centres undefined),–,> 100 µM,> 100 µM,–,–,–,–,> 100 µM,> 100 µM,–,–,–,–,–,–,–,–,–,–,–
CCOC(=O)C1=C(C)NC(=O)NC1CC(C)C (centres undefined),> 100 µM,> 100 µM,> 100 µM,> 100 µM,> 100 µM,> 100 µM,> 100 µM,> 100 µM,> 100 µM,> 100 µM,> 100 µM,> 125 µM,–,–,–,–,–,–,–,–
CCOC(=O)C1=C(C)NC(=O)NC1c1ccc(N(C)C)cc1 (centres undefined),100 µM,> 100 µM,> 100 µM,> 100 µM,> 100 µM,> 100 µM,> 100 µM,> 100 µM,> 100 µM,> 100 µM,> 100 µM,> 125 µM,–,–,–,–,–,–,–,–
CCOC(=O)C1=C(C)NC(=O)NC1C (centres undefined),> 100 µM,> 100 µM,> 100 µM,> 100 µM,> 100 µM,> 100 µM,> 100 µM,> 100 µM,> 100 µM,> 100 µM,> 100 µM,> 125 µM,–,–,–,–,–,–,–,–
CCCCCCCCCCCC1NC(=O)NC(C)=C1C(=O)OCC (centres undefined),≥ 100 µM,> 100 µM,> 100 µM,> 100 µM,> 100 µM,3 µM,> 100 µM,> 100 µM,> 100 µM,100 µM,> 100 µM,50 µM,–,Dose-dependent effect,7,7,17,>= 33,81%,40 - 50%
CCOC(=O)C1=C(C)NC(=O)NC1c1ccc(Cl)cc1 (centres undefined),–,–,–,–,–,–,–,> 100 µM,> 100 µM,> 100 µM,–,–,–,–,–,–,–,–,–,–
